H69AR growth 86K – blocks growth of human H69AR lung tumor cells. H69AR lung tumor viability, ATP luminescence, 72 h; active compounds read low. viability, % at 10 µM. 6% of 85,000 active;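 active = viability at or below 40%; inactive = viability above 40%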;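 note: multidrug resistant small cell line overexpressing MRP-1 efflux transporter; 100% = mean luminescence of untreated control wells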
Lung fibro prol – blocks proliferation of human lung fibroblasts; LL 47 human lung fibroblast viability, ATP luminescence; active compounds read low; AID 719; viability, % at 10 µM; 1.1% of 85,000 active;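 active = viability at or below 50% in the single dose screen; inactive = viability above 50%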;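 note: compound exposure lasted 72 h before the ATP readout; 100% = median luminescence of untreated cell-only wells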
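Material: human lung fibroblast line LL 47, low passage; Evaluation: viability percentage against median untreated-cell control; Buffer or medium: 15% FBS in IMEM; Incubation: 72 h compound exposure at 37 °C after overnight plating; Dosing: 0.1% DMSO in all compound wells; Measured by: CellTiter-Glo luminescence.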
PTEN del growth – PTEN-deleted cell growth suppression; HCT116 PTEN-null viability, CellTiter-Glo, 60 h; active compounds read low; viability, % at 10 µM; 1.2% of 140,000 active; AID 827;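 active = viability at or below a set limit, 4 SD under the median of all tested compounds, cut at about 3.7% in these data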;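 note: PTEN knockout HCT116 line with beta catenin targeted HCT116 as companion control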
HUVEC prolif 384 – inhibitors of human endothelial cell proliferation. HUVEC proliferation, CellTiter-Glo luminescence, 72 h; active compounds read low. viability, % at 10 µM (by protocol). 1.1% of 86,000 active;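 active = viability at or below 30%; inactive = viability above 30%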;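 note: 100% = median luminescence of DMSO-only cell control wells on each plate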
HCT116 bCat-KO – beta-catenin-lacking colon tumor cell growth suppression; viability, % at 10 µM; 1.5% of 140,000 active; HCT116 beta-catenin knockout viability, CellTiter-Glo, 60 h; active compounds read low;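 active = viability at or under a set limit, the compound median less 4 SD, cut at about 6% in these data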;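 note: 0% = Hyamine 1622 control at 20 µM and 100% = untreated cell control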
An asterisk follows results filed as active; x = not tested or not shown. Shown is part of a subset that was picked to be rich in hits.

SMILES	H69AR growth 86K	Lung fibro prol	PTEN del growth	HUVEC prolif 384	HCT116 bCat-KO
C=CCOc1ccc2nc(NC(=O)OC)[nH]c2c1	32.9*	48.5*	15.6	47.1	13.1
COc1ccccc1N1CCN(C(=O)COc2ccc(Cl)cc2Br)CC1	16.6*	97.3	68.8	67.9	81.7
CCOCCCNC(=O)C1CCN(S(=O)(=O)c2c(C)noc2/C=C\c2ccc(OC)cc2)CC1	37.1*	93.8	x	79.9	x
COc1ccc(C(=O)C(CN2CCCC2)c2ccccc2)cc1 (centres undefined)	1.2*	10.4*	1.1*	47.6	2.2*
NC(=O)C1(N2CCCCC2)CCN(C(=S)Nc2cccc(Cl)c2)CC1	x	x	86.2	x	97.3
O=C1CCCC2=C1C1c3ccccc3C(=O)N1c1ccc(C(=O)c3ccccc3)cc1N2 (centres undefined)	20.8*	106.6	28.9	49.5	39.7
N#CC1=C(N)Oc2cc3ccccc3cc2C1c1cccnc1 (centres undefined)	19.6*	70.3	30.4	66.5	33.5
O=C(N/N=C/c1sc2ccccc2c1O)c1ccccc1	x	x	3.7*	x	4.0*
Cc1cccc(NC(=S)NCc2ccco2)c1C	x	x	81.5	x	73.8
Cc1nc(N)sc1-c1csc(Nc2ccccn2)n1	71.6	93.1	93.7	88.6	93.7
Cc1ccc(NC(=O)c2cc(NC(=O)C3CC=CCC3C(=O)O)ccc2N2CCOCC2)cc1Cl (centres undefined)	96.8	97.7	102.6	73.5	94.7
COC(=O)c1sccc1NC(=O)c1cc(-c2cccc(C)c2)nc2ccccc12	x	x	0.8*	x	2.0*
Cc1cccc(NC(=S)NNC(=O)c2nn(C)cc2Cl)c1	x	x	x	x	103.7
COc1ccccc1/C=C/C(=O)c1ccc(Cl)cc1	x	x	14.5	x	25.1
CCOC1OC(=O)C(Cl)=C1Nc1ccccc1C (centres undefined)	x	x	97.9	x	94.9
CC(=O)N1CCc2cc(S(=O)(=O)N3c4ccccc4CC3C)ccc21 (centres undefined)	19.6*	58.5	98.5	59.4	87.0
Cc1ccc(O)c(NC(=O)CCC2CCCCC2)c1	27.1*	102.3	86.9	93.3	98.0
COC(=O)c1ccc(COc2ccccc2/C=C(\C#N)C(=O)Nc2ccc(C)cc2C)cc1	x	x	74.1	x	78.8
CCOC(=O)c1c(C)oc2c(F)c(F)c(F)c(F)c2c1=O	x	58.6	6.6	8.7*	8.8
CCOc1ccc(NC(=O)c2ccc(NC(=O)c3cn4c5c(c(N6CCN(C)CC6)c(F)cc5c3=O)OCC4C)cc2)cc1 (centres undefined)	x	x	2.2*	x	2.3*
CCOc1ccc(OCCOCCNCCOC)cc1	x	x	98.4	x	92.8
c1cn(CCCNc2ncnc3sc4c(c23)CCC4)cn1	89.0	88.3	88.4	90.5	103.2
Cc1cc(CN2CCN(CCC#N)CC2)c(O)c(C2(C)CCCCC2)c1	38.2*	94.9	82.9	95.2	72.7
COc1ccc(CC(=O)NCc2cccs2)cc1	30.4*	92.6	72.3	70.5	66.9
Cc1cccc(-n2ncc3c(NCc4cccs4)ncnc32)c1	41.7	94.2	66.2	63.8	76.2
SMILES	H69AR growth 86K	Lung fibro prol	PTEN del growth	HUVEC prolif 384	HCT116 bCat-KO
O=C(NCc1cccnc1)C(=O)NCC1OCCN1S(=O)(=O)c1ccc(F)cc1 (centres undefined)	x	x	104.6	x	88.7
CC(C)Oc1ccc(C(=O)Nc2ccc(NC(=O)c3ccco3)c(Cl)c2)cc1	88.0	101.7	92.4	105.0	82.1
COc1ccc(OCc2nnc3n2N=C(c2ccc(OC)cc2)CS3)cc1	30.1*	83.9	47.3	74.2	59.3
CCOC(=O)c1cnc(-n2nc(C)cc2C)nc1NCc1ccc2c(c1)OCO2	55.9	92.2	86.6	23.9*	79.0
CCN(NC(=O)C(O)(c1ccccc1)c1ccccc1)C(=O)c1ccccc1	x	x	92.6	x	87.2
COc1ccc2cc(CN(CCc3ccccc3)Cc3nnnn3CC3CCCO3)c(=O)[nH]c2c1 (centres undefined)	61.0	96.8	77.9	96.0	80.0
C=CCN(CC=C)C(=S)NC(=O)c1ccc(C)c(Br)c1	x	x	21.3	x	25.0
COc1ccc(C)cc1NS(=O)(=O)c1ccc(Br)s1	21.7*	87.8	70.5	60.9	85.7
Cc1cc(Cl)c(S(=O)(=O)N2CCN(c3ccc(F)cc3)CC2)cc1OCC(=O)NC1CCCCC1	36.1*	93.8	12.4	78.7	9.2
CCOc1cc(CNCCO)cc(Br)c1OCc1ccccc1Cl	x	x	1.4*	x	1.2*
COc1ccc(-c2nc(Cn3c(SCc4cccc(F)c4)nc4ccncc43)c(C)o2)cc1OC	53.9	86.8	68.2	57.5	64.5
CCOC(=O)CSc1nc2ccccc2c(=O)n1CCC(=O)NCCc1ccc(OC)c(OC)c1	95.1	104.2	3.2*	92.8	3.2*
Cc1ccc(NC(=S)N(Cc2ccco2)C2CCN(C(C)C)CC2)cc1	x	x	80.4	x	82.9
O=C1/C(=C/c2ccc(N3CCOCC3)o2)SC(=Nc2ccccc2)N1CCc1c[nH]c2ccccc12	x	x	1.4*	x	1.4*
NC1=NC2(CCCCC2)N=C(Nc2ccc(Br)cc2)N1	x	x	18.2	x	22.0
CN(Cc1ccccc1)S(=O)(=O)c1ccc(C(=O)Nc2nnc(C3CC3)o2)cc1	x	x	19.1	x	19.2
CC1(C)CC(=O)C2=C(C1)OC(N)=C(C#N)C2C#Cc1ccccc1 (centres undefined)	1.7*	79.3	18.2	42.6	19.6
O=[N+]([O-])c1ccc(Oc2cccc(F)c2)c2ccncc12	34.1*	64.9	67.3	61.5	68.1
CCN(CC)S(=O)(=O)c1ccc(OC)c(NC(=O)COc2ccc3c(C)cc(=O)oc3c2)c1	x	x	96.5	x	94.4
CN1c2ccccc2C(C)(C)C12CC(CCl)=NO2 (centres undefined)	4.5*	95.8	82.4	90.1	81.5
COc1ccccc1Nc1nc(-c2sc(NC(=O)c3ccco3)nc2C)cs1	x	x	55.9	x	47.2
COc1ccccc1Nc1nnc(SCc2cc(=O)n3cc(C)ccc3n2)s1	x	x	79.5	x	82.6
C=CCOc1ccc(/C=N/NC(=O)C(C)Sc2ccccn2)cc1OC (centres undefined)	x	x	97.5	x	99.6
Fc1cccc2sc(Nc3nnc(-c4ccco4)o3)nc12	36.9*	64.6	18.8	56.8	19.0
COc1ccc(-c2nnn(CC(=O)Nc3sc4c(c3C#N)CCCC4)n2)cc1	6.8*	108.3	93.0	107.8	90.7
SMILES	H69AR growth 86K	Lung fibro prol	PTEN del growth	HUVEC prolif 384	HCT116 bCat-KO
CCn1c(SCC(=O)O)nnc1-c1ccc2[nH]c(C)c(C)c2c1	x	x	97.1	x	93.0
Cc1ccc(-n2nc(C)c3c(C)c(CCC(=O)NCc4ccco4)c(C)nc32)cc1	42.4	99.6	67.6	86.8	78.3
CCCCOC(=O)c1ccc(NC(=O)COC(=O)CSc2nc(C)cc(C)n2)cc1	x	x	96.2	x	94.6
CC(=O)Cc1nsc(NC(=O)c2ccc(-c3cc(C(F)(F)F)ccc3Cl)o2)n1	x	72.8	43.2	66.5	45.2
Cc1ccc([N+](=O)[O-])cc1NC(=O)C(Sc1ccccc1)c1ccccc1 (centres undefined)	x	x	83.1	x	83.0
CC(NC(=O)Nc1nnc(C(F)(F)F)s1)(C(F)(F)F)C(F)(F)F	6.2*	27.9*	1.8*	27.9*	2.4*
Clc1ccc(-n2ncc3c(NCC4CCCO4)ncnc32)cc1 (centres undefined)	19.5*	92.5	50.2	61.3	50.3
COc1ccc(-c2nn3c(-c4ccccc4)nnc3s2)cc1	35.2*	91.2	79.7	73.2	91.5
CC1Cc2ccccc2N1C(=O)c1cc2c(=O)n3ccccc3nc2n1C (centres undefined)	12.8*	92.2	41.5	52.2	61.3
